Shown are actives, neighbours in structure and some others; about 1.5% of the full set was active somewhere.
CXCR6 inh – inhibitors of human CXCR6 receptor; O00574; AID 602244; actives 0.36% (n = 360,000); CHO-K1 PathHunter CXCR6 beta-arrestin, luminescence; inhibition, % at 20 µM; in the data active = inhibition above about 34%, passing the limit was not always enough;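 note: antagonist mode with CXCL16 agonist at 10 nM final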
APJ antag – antagonists of human APJ apelin receptor. actives 0.32% (n = 330,000). P35414. AID 2521. CHO-K1 APJ beta-arrestin complementation, luminescence. inhibition, % at 20 µM;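 active = inhibition above about 40% at 20 µM, limit read from the data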;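 note: cells challenged with 10 nM apelin-13 agonist together with compound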
Target sequence (P35414 whole entry, looked up): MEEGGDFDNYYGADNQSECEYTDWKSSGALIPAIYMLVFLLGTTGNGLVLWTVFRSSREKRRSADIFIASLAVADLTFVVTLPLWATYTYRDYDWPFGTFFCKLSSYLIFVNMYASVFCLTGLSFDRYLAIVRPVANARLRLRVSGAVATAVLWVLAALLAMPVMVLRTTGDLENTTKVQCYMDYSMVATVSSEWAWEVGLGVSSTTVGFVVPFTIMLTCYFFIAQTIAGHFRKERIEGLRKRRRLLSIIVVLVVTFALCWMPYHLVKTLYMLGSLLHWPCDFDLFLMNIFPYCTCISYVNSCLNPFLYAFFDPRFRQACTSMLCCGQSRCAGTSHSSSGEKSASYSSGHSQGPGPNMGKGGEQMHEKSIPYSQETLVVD
CCR6 antagonist – CCR6 (human) receptor antagonism; CHO-K1 CCR6 PathHunter beta-arrestin, luminescence, CCL20-stimulated; actives 0.49% (n = 340,000); inhibition, % at 20 µM; P51684;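 active = compounds whose inhibition of the agonist-driven luminescence signal at 20 µM reaches about 50%, limit read from the data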;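 note: cells stimulated with CCL20 at 14 nM final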
EBI2 antag – EBI2 (human) antagonism; EBI2 beta-arrestin recruitment, luminescence, 7a,25-OHC stimulated; P32249; actives 0.81% (n = 360,000); inhibition, % at 5 µM; in the data active = inhibition above about 38%;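 note: enzyme fragment complementation signal reports receptor beta-arrestin coupling in cells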
APJ ag – agonists of human APJ apelin receptor; activation, % at 20 µM; CHO-K1 APJ PathHunter beta-arrestin, luminescence; 0% DMSO wells, 100% apelin; AID 2520; actives 0.11% (n = 330,000);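 active = activation more than six SD over the plate average, tested at 20 µM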
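Test system: CHO-K1 APJ beta-arrestin complementation cell line. Amount: cell density 1000 per well. Controls: DMSO negative, 10 nM Apelin-13 positive. Signal: luminescent beta-gal fragment complementation, chemiluminescent substrate. Read-out basis: agonist-driven arrestin binding to APJ. Timing: compound stimulation 90 min at 25 °C, detection 60 min.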
APJ ag confirm – confirmation of human APJ apelin receptor agonists. CHO-K1 APJ PathHunter beta-arrestin, luminescence. shares compounds with APJ ag. activation, % at 20 µM. actives 10% (n = 310);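 active = activation above 40%, taking the highest of four retests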
Each line names hits and unclear results; the compound was inactive in the other large screens (follow-up assays come after a bar, where shown); ! = not active in a repeat.

CN(C)c1ccc(/C=C/c2cc[n+](C)c3ccccc23)cc1	CCR6 antagonist 54! (no result: APJ antag, APJ ag)
CCOc1ccc2nc(N=Nc3c(O)[nH]c(=S)[nH]c3=O)sc2c1	APJ antag 56, CCR6 antagonist 50
O=C1CC2OCC=C3CN4CCC56c7ccccc7N1C5C2C3CC46O (stereo not given)	none (no result: APJ antag, CCR6 antagonist, APJ ag)
COc1ccc(N2C(=O)/C(=C/C=C/c3ccccc3[N+](=O)[O-])C(=O)NC2=S)cc1	CCR6 antagonist 59 (no result: CXCR6 inh, EBI2 antag)
CCN(CC)c1ccccc1	none
COc1cc(/C=C/[N+](=O)[O-])ccc1O	CCR6 antagonist 56
O=C(c1cc2c(s1)-c1ccccc1OC2)N1CCC2(CC1)OCCO2	EBI2 antag 88
CCOC(=O)[C@]12Cc3cc(C)ccc3[C@H]1N(C1CCCCC1)C(=O)c1cc(OC)ccc12	EBI2 antag 76 (no result: APJ antag, CCR6 antagonist, APJ ag)
O=C1C2CC(CN3CCCCC23)C2CCCCN12 (stereo not given)	none (no result: APJ antag, CCR6 antagonist, APJ ag)
CCCCCN1C(=O)c2ccccc2[C@@]2(C(=O)OCC)Cc3cc(OC)ccc3[C@@H]12	none (no result: APJ antag, CCR6 antagonist, APJ ag)
O=C1NC(=O)N(Cc2ccco2)C(=O)/C1=C/c1ccc(-c2cccc([N+](=O)[O-])c2)o1	CCR6 antagonist 65
CC[n+]1c(/C=C/C=C/c2ccc(N(C)C)cc2)sc2ccccc21	CXCR6 inh 53, CCR6 antagonist 70
COc1ccc(CN2C(=O)NC(=O)/C(=C\c3ccco3)C2=O)cc1	APJ ag 18 | APJ ag confirm inactive
ON1C2CCCCC2N(O)C1c1ccccc1 (stereo not given)	CCR6 antagonist 67
O=c1[nH]c2ccccc2n1C1CCN(C(CCc2ccccc2)c2nnnn2-c2ccc3c(c2)OCCO3)CC1 (stereo not given)	none (no result: APJ antag, CCR6 antagonist, APJ ag)
COc1ccc(C(=O)OCC2CN2c2cccc([N+](=O)[O-])c2)cc1 (stereo not given)	none (no result: APJ antag, CCR6 antagonist, APJ ag)
C[n+]1ccc(-c2ccccc2)c2ccccc21	none
CN(C)c1ccc(/C=C/C=C/c2sc3ccccc3[n+]2C)cc1	none
Cc1ccc(/C=C2\C(=O)NC(=S)N(c3ccc(F)cc3)C2=O)s1	none
Cc1ccc(/C=C2\C(=O)NC(=S)N(c3ccccc3F)C2=O)s1	CXCR6 inh 40, CCR6 antagonist 96 (no result: APJ antag, APJ ag)
COc1cc(/C=C(/C)[N+](=O)[O-])ccc1OCc1ccccc1Cl	CXCR6 inh 50, CCR6 antagonist 61, EBI2 antag 72
CC1=CC2/C=C(\C)CCC(O)C(O)/C=C/C(=O)C23C(=O)NC(CC(C)C)C3C1C (stereo not given)	EBI2 antag 47
CC(C)[C@H]1C(=O)N2CCC[C@H]2[C@]2(O)O[C@](NC(=O)[C@@H]3C=C4c5cccc6[nH]cc(c56)C[C@H]4N(C)C3)(C(C)C)C(=O)N12	none
COc1ccc(-n2nnnc2C(CCSC)N2CCC(n3c(=O)[nH]c4ccccc43)CC2)cc1 (stereo not given)	none (no result: APJ antag, CCR6 antagonist, APJ ag)
Nc1c(Br)cc2c3c(cccc13)-c1ccccc1-2	none (no result: CXCR6 inh, APJ antag, EBI2 antag, APJ ag)
NC(N)=N/N=C/c1cn(-c2ccccc2)nc1-c1cccs1	APJ ag 11
CCC1C2CC3C4N(C)c5ccccc5C45CC(C2C5O)N3C1O (stereo not given)	none (no result: APJ antag, CCR6 antagonist, APJ ag)
O=[N+]([O-])/C=C/c1c(Cl)cccc1Cl	CXCR6 inh 100, CCR6 antagonist 105 (no result: APJ antag, APJ ag)
FC(F)(F)c1ccc(-c2ccc3c(c2)CNCc2cnnn2-3)cc1	none (no result: APJ antag, CCR6 antagonist, APJ ag)
COc1cccc(C(c2nnnn2Cc2ccccc2)N2CCC3(CC2)C(=O)NCN3c2ccccc2)c1OC (stereo not given)	none (no result: APJ antag, CCR6 antagonist, APJ ag)
CCn1nc(-c2cccs2)nc2c(=O)n(C)c(=O)nc1-2	CCR6 antagonist 100 (no result: APJ antag, APJ ag)
CCN(CC)c1ccc(/C=C/[N+](=O)[O-])cc1	CXCR6 inh 40
COC(=O)C1=C(c2ccccc2OCc2ccccc2)C[C@@H]2CC[C@H]1N2C(=O)NCCOc1ccc(OC)cc1	EBI2 antag 51
C/C1=C\[C@@H](C)C/C=C/[C@H]2[C@@H]3O[C@]3(C)[C@@H](C)[C@H]3[C@H](Cc4c[nH]c5ccccc45)NC(=O)[C@]32C(=O)/C=C/C(=O)[C@@H]1O	none
COc1ccc(-n2c(/C=C/c3ccc(O)c(OC)c3)nc3ccccc3c2=O)cc1	none
C=CCN1C(=O)NC(=O)/C(=C\c2ccc(-c3ccccc3[N+](=O)[O-])o2)C1=O	none

Source: PubChem BioAssay
